Results taken from ChEMBL document CHEMBL1909523, “2,6-Bis-arylmethyloxy-5-hydroxychromones with antiviral activity against both hepatitis C virus (HCV) and SARS-associated coronavirus (SCV)” (Eur J Med Chem, 2011).
pEC50, pIC50: −log10 of the molar value. Activity calls are given as the source filed them. The rule behind the calls is not given here.

Legend:
[1] = Inhibition of NTPase activity of SCV NTPase/helicase after 5 mins by FRET assay; design: species or system Severe acute respiratory syndrome-related coronavirus
HS27 = experiment: Cytotoxicity against human HS27 cells after 24 hrs by MTT assay; format: cell-based; conditions: hs27, 24 h
Outline: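 Normal human fibroblast HS27 cells, 5 × 10^3/well in DMEM, grown 1 day (37 °C, 5% CO2), then given compounds at 0.1, 0.5, 1, 5, 10 and 50 µM (from DMSO) for 24 h; MTT viability read-out; triplicates, repeated three times. Value is the concentration reducing proliferation by 50%.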

[2] = Inhibition of helicase activity of SCV NTPase/helicase assessed as inhibition of ds-DNA unwinding after 5 mins by FRET assay; design: species or system Severe acute respiratory syndrome-related coronavirus
Outline: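 FRET unwinding: helicase solution (150 nM, 20 mM HEPES pH 7.4) preincubated 5 min at rt with compound. Started with 5× mix (5 mM MgCl2, 45 mM ATP, 25 mM DTT, 100 nM substrate): 25-bp TAMRA/fluorescein dsDNA with 20-dT 5′ overhang. Run 2 min at 37 °C, stopped with EDTA plus unlabelled trap oligomer; ex 485/em 535 nm. Value is 50% inhibition concentration.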

Hepatitis C virus [3] = experiment: Antiviral activity against HCV genotype 1 infected in human Huh7 cells assessed as reduction of viral replication after 4 days by luciferase reporter gene assay; format: functional, organism-based, Hepacivirus hominis; conditions: genotype 1, Huh-7, 96 h
Outline: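 Subgenomic genotype 1 replicon (luc-ubi-neo) Huh-5-2 cells, 5 × 10^3/well, in DMEM with 500 µg/mL G418 for 24 h at 37 °C, 5% CO2; medium refreshed with G418, compounds added from DMSO stock; 4 days at 37 °C; luciferase read-out. Value is the concentration inhibiting HCV RNA replication by 50%.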

Hepatitis C virus [4] = experiment: Inhibition of HCV genotype 1b NS5B cdelta21 RNA polymerase using [alpha32p]GTP after 30 mins by microbeta scintillation counting; conditions: Hepatitis C virus subtype 1b

`O=c1c(OCc2cccc([N+](=O)[O-])c2)c(-c2ccccc2)oc2cc(O)cc(O)c12` showed a pIC50 [1] of less than 4.30, an Activity (HS27) greater than 50 µM and a pIC50 [2] of less than 4.30.

For `N#Cc1cccc(COc2cc(O)c3c(=O)c(O)c(-c4ccccc4)oc3c2)c1`, the pIC50 [1] was less than 4.30, the Activity (HS27) was greater than 50 µM and the pIC50 [2] was less than 4.30.

For `O=c1cc(OCc2ccccc2)oc2ccc(OCc3cccc(Cl)c3)c(O)c12`, the pEC50 (Hepatitis C virus [3]) was less than 4.30, the inhibition (Hepatitis C virus [4]) was “inactive” and the pIC50 [1] was less than 4.30. The Activity (HS27) was greater than 50 µM and the pIC50 [2] was less than 4.30.

For `O=c1cc(OCc2cccc(I)c2)oc2ccc(OCc3cccc(Cl)c3)c(O)c12`, the pEC50 (Hepatitis C virus [3]) was 5.40, the inhibition (Hepatitis C virus [4]) was “inactive” and the pIC50 [1] was 5.40. For the same compound, the Activity (HS27) was greater than 50 µM and the pIC50 [2] was 4.96.

For `O=c1cc(OCc2ccc(I)cc2)oc2ccc(OCc3cccc(Cl)c3)c(O)c12`, the pEC50 (Hepatitis C virus [3]) was 5.52, the inhibition (Hepatitis C virus [4]) was “inactive” and the pIC50 [1] was 4.64. It also gave an Activity (HS27) greater than 50 µM and a pIC50 [2] of 4.51.

For `N#Cc1cccc(COc2cc(=O)c3c(O)c(OCc4cccc(Cl)c4)ccc3o2)c1`, the pEC50 (Hepatitis C virus [3]) was 4.77, the inhibition (Hepatitis C virus [4]) was “inactive” and the pIC50 [1] was 4.43. The Activity (HS27) was greater than 50 µM and the pIC50 [2] was less than 4.30.

For `O=c1cc(OCc2ccc(Cl)cc2)oc2ccc(OCc3cccc(Cl)c3)c(O)c12`, the pEC50 (Hepatitis C virus [3]) was 4.62, the inhibition (Hepatitis C virus [4]) was “inactive” and the pIC50 [1] was 4.55. For the same compound, the Activity (HS27) was greater than 50 µM and the pIC50 [2] was 4.28.

In the case of `O=c1cc(OCc2cc(Cl)cc(Cl)c2)oc2ccc(OCc3cccc(Cl)c3)c(O)c12`, the pEC50 (Hepatitis C virus [3]) was 6.00, the inhibition (Hepatitis C virus [4]) was “inactive” and the pIC50 [1] was less than 4.30. For the same compound, the Activity (HS27) was greater than 50 µM and the pIC50 [2] was less than 4.30.

In the case of `O=C(O)/C(O)=C/C(=O)c1cccc(NCc2ccc(Cl)cc2)c1`, the pEC50 (Hepatitis C virus [3]) was 6.10, the pIC50 [1] was less than 4.30 and the Activity (HS27) was greater than 50 µM.

With `O=c1cc(OCc2cccc(Cl)c2)oc2ccc(OCc3cccc(Cl)c3)c(O)c12` the pEC50 (Hepatitis C virus [3]) was 4.77, the inhibition (Hepatitis C virus [4]) was “inactive” and the pIC50 [1] was 5.00. It also gave an Activity (HS27) greater than 50 µM and a pIC50 [2] of 4.40.
